As a reminder, the IC50 is the concentration needed to halve the response being measured. Higher therefore signals weaker potency in that assay.

The source of these data is ChEMBL document CHEMBL1148429, “Penicillin-derived inhibitors that simultaneously target both metallo- and serine-beta-lactamases” (Bioorg Med Chem Lett, 2004).

Converted amounts (≈) assume the structure as drawn.

For experiment [1], the system named is Pseudomonas aeruginosa. The experiment in a line: Synergistic activity against VIM-7 beta lactamase produced by Pseudomonas aeruginosa presence of piperacillin (1:1) and compound 5c; R = Resistant.
Experiment [2] has as its system Escherichia coli. Kind of experiment: Synergic activity against IMP-1 beta lactamase produced by Escherichia coli in presence of piperacillin (1:1); R = Resistant. The class given is functional.
Experiment [3] relates to Pseudomonas aeruginosa. Kind of experiment: Synergistic activity against SPM-1 beta lactamase produced by Pseudomonas aeruginosa in presence of piperacillin (1:1) and compound 5c; S = susceptible.
The test system of experiment [4] is Escherichia coli. The experiment in a line: Synergic activity against IMP-1 beta lactamase produced by Escherichia coli in presence of piperacillin (1:1) and compound 5c; S = susceptible. Type of experiment: functional. A digest of the protocol: (§1)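 Synergy with piperacillin against metallo-β-lactamase-producing strains (IMP-1; SPM-1, VIM-1 or VIM-7 carriers). The initial screen used […] at a 1:1 antibiotic:inhibitor ratio. Inhibitor was tested with tazobactam or DVR-II-183 added as a serine β-lactamase inhibitor, or without one.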

The subject of experiment [5] is Pseudomonas aeruginosa. Kind of experiment: Synergistic activity against VIM-1 beta lactamase produced by Pseudomonas aeruginosa presence of piperacillin (1:1) and compound 5c; S = susceptible.
The test system of experiment [6] is Pseudomonas aeruginosa. Kind of experiment: Synergistic activity against SPM-1 beta lactamase produced by Pseudomonas aeruginosa in presence of piperacillin (1:1); R = Resistant.
For experiment [7], the system named is Pseudomonas aeruginosa. The experiment in a line: Synergistic activity against VIM-1 beta lactamase produced by Pseudomonas aeruginosa presence of piperacillin (1:1); R = Resistant.
For experiment [8], the system named is Pseudomonas aeruginosa. Kind of experiment: Synergistic activity against VIM-7 beta lactamase produced by Pseudomonas aeruginosa presence of piperacillin (1:1); R = Resistant.
The target in experiment [9] is Beta-lactamase L1 (Stenotrophomonas maltophilia, UniProt P52700). Kind of experiment: Beta-Lactamase Inhibition of metallo-beta-lactamase representative class B (L1) enzyme. In a few lines:
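For the metallo enzyme, inhibitor and enzyme were preincubated for 4 min. Concentrated nitrocefin was then added to give the final assay volume, and IC50 was determined.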

Experiment [10] deals with Staphylococcus aureus. The experiment in a line: Antibacterial activity was determined against the Staphylococcus aureus ATCC 29213 in presence of Piperacillin. Type of experiment: functional. A digest of the protocol:
(§2)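 MIC of piperacillin against β-lactamase-producing strains, with the piperacillin concentration varied and the inhibitor held constant at […].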

The target in experiment [11] is Beta-lactamase TEM (Escherichia coli, UniProt P62593). Kind of experiment: Beta-Lactamase inhibitory activity against representative class A (TEM-1) serine enzyme. In a few lines:
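Serine β-lactamase assay: inhibitor preincubated with enzyme for 4 min in 100 µL, then an aliquot transferred into dilute nitrocefin substrate (1 mL final). IC50 is expressed as the inhibitor concentration in the 100 µL incubation, from multiple experiments.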

In experiment [12] the target is T1, Metallo-beta-lactamase type 2 (Bacillus cereus, UniProt P14488).
T1 sequence (P14488 whole entry): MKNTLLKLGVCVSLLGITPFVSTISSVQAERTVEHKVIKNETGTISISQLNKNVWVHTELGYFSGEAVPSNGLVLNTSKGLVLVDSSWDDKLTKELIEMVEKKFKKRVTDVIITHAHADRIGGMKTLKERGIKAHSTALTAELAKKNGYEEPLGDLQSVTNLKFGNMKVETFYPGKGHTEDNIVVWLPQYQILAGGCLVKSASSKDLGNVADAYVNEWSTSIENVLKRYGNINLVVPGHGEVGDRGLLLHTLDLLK
Kind of experiment: Inhibition of class B (BCII) metallo-beta-lactamase representative enzyme. A digest of the protocol: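 BCII metallo-β-lactamase assay: inhibitor and enzyme incubated together for 4 min in 970 µL, then concentrated nitrocefin added to 1 mL final volume. IC50 determined from nitrocefin hydrolysis.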

Experiment [13] concerns the target Beta-lactamase TEM (Escherichia coli) (UniProt P62593). The experiment in a line: Beta-Lactamase inhibitory activity against representative class A (TEM-1) serine enzyme from Escherichia coli ATCC 35218 in presence of Piperacillin. A digest of the protocol:
as §2

Experiment [14] has as its target Beta-lactamase (Escherichia coli K-12) (UniProt P00811).
Experiment [15] deals with Pseudomonas aeruginosa. The experiment in a line: Synergistic activity against VIM-1 beta lactamase produced by Pseudomonas aeruginosa in presence of Piperacillin and Tazobactam; R = Resistant.
Experiment [16] relates to Pseudomonas aeruginosa. Kind of experiment: Synergistic activity against SPM-1 beta lactamase produced by Pseudomonas aeruginosa in presence of Piperacillin and Tazobactam; R = Resistant.
For experiment [17], the system named is Escherichia coli. The experiment in a line: Synergic activity against IMP-1 beta lactamase produced by Escherichia coli in presence of Piperacillin and Tazobactam; S = susceptible. The class given is functional. A digest of the protocol:
as §1

For experiment [18], the system named is Pseudomonas aeruginosa. Kind of experiment: Synergistic activity against VIM-7 beta lactamase produced by Pseudomonas aeruginosa in presence of Piperacillin and Tazobactam; R = Resistant.
The nature of experiment [19]: Synergistic activity against SPM-1 beta lactamase produced by Pseudomonas aeruginosa in presence of Piperacillin.
The nature of experiment [20]: Synergic activity against IMP-1 beta lactamase produced by Escherichia coli was determined in presence of Piperacillin. The class given is functional.
A short description of experiment [21]: Synergistic activity against VIM-7 beta lactamase produced by Escherichia coli in presence of Piperacillin. The settings on record: Pseudomonas aeruginosa. Type of experiment: functional, plasmodium aeruginosa.
For experiment [22], the system named is Pseudomonas aeruginosa. Kind of experiment: Synergistic activity against VIM-1 beta lactamase produced by Pseudomonas aeruginosa in presence of Piperacillin; R = Resistant.
A short description of experiment [23]: Synergistic activity against VIM-1 beta lactamase produced by Pseudomonas aeruginosa in presence of Piperacillin.
For experiment [24], the system named is Pseudomonas aeruginosa. The experiment in a line: Synergistic activity against VIM-7 beta lactamase produced by Pseudomonas aeruginosa in presence of Piperacillin; R = Resistant.

Sequence of Beta-lactamase (Escherichia coli K-12) (P00811 whole entry): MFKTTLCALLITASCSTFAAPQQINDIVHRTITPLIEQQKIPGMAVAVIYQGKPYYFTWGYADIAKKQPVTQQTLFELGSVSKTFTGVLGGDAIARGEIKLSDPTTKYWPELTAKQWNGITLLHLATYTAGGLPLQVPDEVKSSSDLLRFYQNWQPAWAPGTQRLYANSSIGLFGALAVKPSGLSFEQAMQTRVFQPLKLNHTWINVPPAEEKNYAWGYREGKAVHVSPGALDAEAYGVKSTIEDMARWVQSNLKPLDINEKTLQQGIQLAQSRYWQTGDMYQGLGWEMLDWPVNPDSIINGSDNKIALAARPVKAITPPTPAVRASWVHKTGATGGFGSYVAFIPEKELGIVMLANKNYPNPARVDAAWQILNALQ
Sequence of Beta-lactamase TEM (P62593 whole entry): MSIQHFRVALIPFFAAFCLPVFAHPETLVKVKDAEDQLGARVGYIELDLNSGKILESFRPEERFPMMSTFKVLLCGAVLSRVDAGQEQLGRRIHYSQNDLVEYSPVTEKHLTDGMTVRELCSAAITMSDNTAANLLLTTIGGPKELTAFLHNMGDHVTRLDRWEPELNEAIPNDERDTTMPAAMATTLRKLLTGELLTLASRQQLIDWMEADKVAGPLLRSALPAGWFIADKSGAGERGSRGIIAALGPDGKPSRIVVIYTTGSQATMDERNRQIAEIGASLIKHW
Sequence of Beta-lactamase TEM (Escherichia coli) (P62593 whole entry): as above
Sequence of Beta-lactamase L1 (P52700 whole entry): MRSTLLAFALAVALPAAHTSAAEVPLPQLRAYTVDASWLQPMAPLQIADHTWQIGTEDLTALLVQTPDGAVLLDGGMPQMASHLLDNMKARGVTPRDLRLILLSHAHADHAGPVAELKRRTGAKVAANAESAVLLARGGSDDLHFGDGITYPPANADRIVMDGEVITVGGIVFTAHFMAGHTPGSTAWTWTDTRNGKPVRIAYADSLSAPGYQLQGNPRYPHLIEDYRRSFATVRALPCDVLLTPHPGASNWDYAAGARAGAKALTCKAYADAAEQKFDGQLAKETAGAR

As for `C[C@@]1(COC(=O)Cc2ccc(O)c(O)c2)S[C@@H]2/C(=C\c3ccccn3)C(=O)N2[C@H]1C(=O)O`, the Activity result in [1] was “Resistant”; in experiment [2], “Resistant”; in experiment [3], “Susceptible”; in experiment [4], “Susceptible”; in [5], “Susceptible”; in experiment [6], “Resistant”. Further, the Activity result in [7] and in experiment [8] was “Resistant” throughout.

Regarding `CC1(C)[C@H](C(=O)O)N2C(=O)[C@H](S)[C@H]2S1(=O)=O`, the concentration for half-maximal inhibition (IC50) is 7.6 µM in experiment [9], 69.2 µM in experiment [11] and 106 µM in experiment [12]. Also, the MIC in experiment [10] was 8 µg/mL; in experiment [13], over 128 µg/mL; in [14], 2 µg/mL (≈ 7.54 µM).

Turning to `CC1(C)S[C@@H]2[C@H](CS)C(=O)N2[C@H]1C(=O)O`, the values for the half-maximal inhibitory concentration (IC50) in experiment [9], in experiment [11] and in experiment [12] were 32.1 µM, 601 µM and 2.9 µM, respectively. For the same compound, the Activity result in experiment [15] is “Resistant”; in [16] it was “Resistant”; in [17] it was “Susceptible”; in experiment [18] it was “Resistant”. Besides, the MIC in [10] was 2 µg/mL; in experiment [13] it was over 128 µg/mL; in [14], 2 µg/mL (≈ 8.09 µM).

Consider `CC1(C)S[C@@H]2[C@H](S)C(=O)N2[C@H]1C(=O)O`, for which the IC50 is 41.4 µM in [9], over 1000 µM in experiment [11] and 17.8 µM in experiment [12]. The MIC in experiment [10] is 8 µg/mL; in experiment [13], over 128 µg/mL; in experiment [14] it was 2 µg/mL (≈ 8.57 µM).

Consider `O=C(O)c1cccc(C(=O)O)n1` [DIPICOLINIC ACID], for which the half-inhibitory concentration (IC50) in experiment [9] came out at 7.8 µM; in experiment [12], 21.8 µM.

In the case of `CC1(C)[C@H](C(=O)O)N2C(=O)[C@H](CO)[C@H]2S1(=O)=O`, the IC50 in experiment [9] and in experiment [12] was over 200 µM each time. Besides, the MIC came to 2 µg/mL in [10], 8 µg/mL in experiment [13] and 0.25 µg/mL (≈ 0.95 µM) in [14].

For the compound `CC1(C)S[C@@H]2[C@@H](CS)C(=O)N2[C@H]1C(=O)O`, the IC50 in experiment [9] was determined as 10.9 µM; in experiment [12], 1.7 µM. The Activity result was “Resistant” in experiment [15], “Resistant” in experiment [16], “Susceptible” in experiment [17] and “Resistant” in experiment [18]. Also, the MIC in experiment [10] is 4 µg/mL; in [13] it was over 128 µg/mL; in experiment [14], 2 µg/mL (≈ 8.09 µM).

Regarding `CC1(C)[C@H](C(=O)O)N2C(=O)[C@H](CS)[C@H]2S1(=O)=O`, the half-maximal inhibitory concentration (IC50) in [9] amounted to 0.3 µM; in [12], 12 µM. Moreover, the Activity entry in experiment [15] was “Resistant”; in experiment [16], “Resistant”; in [17], “Susceptible”; in [18], “Resistant”. Further, the MIC was found to be 4 µg/mL in [10], 32 µg/mL in experiment [13] and 0.5 µg/mL (≈ 1.79 µM) in experiment [14].

Turning to `C[C@]1(Cn2ccnn2)[C@H](C(=O)[O-])N2C(=O)C[C@H]2S1(=O)=O.[Na+]` [TAZOBACTAM SODIUM], the MIC in experiment [19] is over 128 µg/mL; in [20], over 128 µg/mL; in experiment [21], over 128 µg/mL; in experiment [10], 1 µg/mL; in experiment [23] it was over 128 µg/mL; in experiment [13], 1 µg/mL. The compound further came in with an MIC in experiment [14] of 0.5 µg/mL. Moreover, the IC50 in [9] and in experiment [12] was over 200 µM each time. Further, the Activity result in experiment [22] and in experiment [24] was “Resistant” in each case.

In the case of `CC1(C)S[C@@H]2[C@H](CO)C(=O)N2[C@H]1C(=O)O`, the IC50 in experiment [9] was over 200 µM; in experiment [11], 752 µM; in experiment [12] it was over 200 µM. Besides, the figures for the MIC in experiment [10], in experiment [13] and in experiment [14] were 4 µg/mL, over 128 µg/mL and 4 µg/mL (≈ 17.3 µM), respectively.

For `CC1(C)S[C@@H]2[C@@H](CO)C(=O)N2[C@H]1C(=O)O`, the half-inhibitory concentration (IC50) in [9] was over 200 µM; in experiment [11], 275 µM; in [12], over 200 µM. Also, the MIC in experiment [10] was 8 µg/mL; in experiment [13], over 128 µg/mL; in [14], 4 µg/mL (≈ 17.3 µM).

In the case of `CC1(C)[C@H](C(=O)O)N2C(=O)[C@@H](CO)[C@H]2S1(=O)=O`, the 50% inhibitory concentration (IC50) is 72.3 µM in experiment [9] and over 200 µM in experiment [12]. Further, the MIC amounted to 1 µg/mL in experiment [10], 1 µg/mL in [13] and 0.125 µg/mL (≈ 0.475 µM) in [14].

`CC1(C)S[C@@H]2[C@@H](S)C(=O)N2[C@H]1C(=O)O`: the IC50 in experiment [9] was determined as 36.9 µM; in experiment [11], 988 µM; in experiment [12], 17.2 µM. Besides, the MIC in experiment [10] is 8 µg/mL; in [13] it was over 128 µg/mL; in experiment [14] it was 2 µg/mL (≈ 8.57 µM).
